Laboratory results from publication PMC3727929 (Molecular Biology of the Cell, 2013).
Entries after “also recorded” stand apart in the source; their conditions may differ.

Experiments:
[1] = Solubility of Dyn2 constructs on concentration; format: physicochemical; conditions: buffer A, pH 6.8; WT 6.0 mg/ml, H58K 10.0 mg/ml, F76K/Y78E 6.0 mg/ml
[2] = target: Dyn1 (S. cerevisiae cytoplasmic dynein heavy chain), full length, ZZ-TEV-GFP and HaloTag tagged (S. cerevisiae) (UniProt P36022); test: single-molecule TIRF fluorescence intensity analysis
Pac11-Myc = test: Single-molecule Dyn1-Pac11 colocalization assay; format: binding, S. cerevisiae; conditions: pH 7.2, motors diluted as for motility assays (∼1 nM)
Method in brief: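 Glass flow chamber from HNO3/NaOH-cleaned coverslip. Sequential steps: Cy5-labelled rabbit anti-Myc diluted 10,000× in 30 mM HEPES, 2 mM MgCl2, 1 mM EGTA, 0.5 mg/ml BSA (pH 7.2), 2 min; blocking buffer with 5 mg/ml BSA and 1 mg/ml β-casein, 5 min; TMR-HaloTag-labelled, TEV-released Dyn1 in blocking buffer, 5 min; second round of antibody, 5 min. Cy5–TMR spot colocalization scored.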

Dyn2 = Dyn2 (Saccharomyces cerevisiae, UniProt Q02647); test: Western blot of Dyn2 copurifying with Dyn1; format: binding, S. cerevisiae; conditions: IgG affinity purification, anti-Dyn2 Western blot, Dyn1 normalized
Method in brief: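 Dyn1 was IgG-bead purified from yeast lysate of WT, dyn2Δ and dyn2Δpac11Δ strains (lysis pH 7.4, 100 μM MgATP, beads 1 h at 4°C) and TEV-released at 16°C for 1 h. Dyn1 was quantified by Krypton-stained SDS–PAGE against BSA standards, then equal Dyn1 amounts were loaded. Blots used rabbit anti-Dyn2 (1:200), anti-Myc for Pac11 (1:2000) and Alexa Fluor 680 anti-rabbit secondary (1:5000).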

microtubules = conditions: full-length dynein, HaloTag-TMR labeled; ref Reck-Peterson et al., 2006; cited from earlier work
[3] = target: Dyn2 (S. cerevisiae dynein light chain), wild type, full length (S. cerevisiae, UniProt Q02647 1-92); test: ITC

In the case of Dyn2 H58K, the “solubility during concentration step” value [1] is reported as “remained soluble”.

For “Dyn1 (S. cerevisiae cytoplasmic dynein heavy chain), full length, ZZ-TEV-GFP and HaloTag tagged, P36022 1-4092”, the stoichiometry N [2] was 2.

For “Dyn1 purified from dyn2Δ: TMR-labeled Dyn1 purified from VY263 with dyn2Δ”, the “colocalization of Dyn1 with Pac11-Myc (in words)” value (Pac11-Myc) was “did not reveal any associated Pac11; also recorded: do not show significant TMR-Cy5 colocalization” and the “Dyn2 copurified with Dyn1” value (Dyn2) was “absence of Dyn2”.

For “Dyn1: full-length dynein labeled at its C-terminus with the HaloTag and covalently bound to tetramethylrhodamine (TMR)”, the average run length (microtubules) is listed as 1.7 μm.

With Dyn1 purified from dyn2Δpac11Δ the “colocalization of Dyn1 with Pac11-Myc (in words)” value (Pac11-Myc) was “did not reveal any associated Pac11; also recorded: do not show significant TMR-Cy5 colocalization” and the “Dyn2 copurified with Dyn1” value (Dyn2) was “absence of Dyn2”.

In the case of Dyn2 F76K/Y78E, the “solubility during concentration step” value [1] is reported as “remained soluble”.

With ITYDKGIQTDQ [Pac11 peptide 2 (second Dyn2-binding site of Pac11, residues 75-85)] the Kd [3] was 620 nM, the dH [3] was -5.17 ± 0.139 kcal/mol and the “stoichiometry N” value [3] was 1.05 ± 0.02 sites.
